One assay concerns L1210. Briefly: Antiproliferative activity against murine L1210 cells. Type of assay: functional, cell-based. The following applies: Mus musculus. In outline:
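Murine L1210 leukemia cells in Fischer's medium with 10% heat-inactivated horse serum; cells counted at 0, 24, 48, 72, 96 h with compound; growth rate from slope of semilog cell number vs time, as percent of control (doubling time 12 h). IC50 = concentration halving growth rate; average of two or three experiments.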

The subject of the next assay is Human betaherpesvirus 5. Briefly: Antiviral activity against human cytomegalovirus (HCMV) in plaque reduction assay. Type of assay: functional, organism-based. In short, it runs like this:
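HFF cells infected with roughly 100 pfu HCMV Towne per cm2; after adsorption, drug in growth medium at four to eight concentrations in duplicate wells; 7 days at 37 °C, crystal violet staining, microscopic plaque counts as percent reduction versus no-drug control. IC50 by regression on log concentration; average of duplicate experiments.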

Another assay concerns Human alphaherpesvirus 1. Briefly: Antiviral activity against herpes simplex virus type 1 (HSV-1) by ELISA test. Type of assay: functional, organism-based. In short, it runs like this:
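BSC-1 cells (10 000/well) in MEM(E) plus 10% calf serum, incubated overnight at 37 °C, then drug in quadruplicate plus HSV-1 KOS at 100 pfu/well; 3 days at 37 °C; HRP-conjugated rabbit anti-HSV-1 antibody, TMB substrate, absorbance at 450 and 570 nm. Percent reduction versus virus-only control; IC50 by regression on log concentration.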

Another assay concerns HFF. Briefly: Inhibition against human foreskin fibroblast (HFF) in a visual assay at time of plaque enumeration. The format is functional, cell-based. In outline:
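Stationary uninfected HFF cells, grown in MEM with 10% fetal bovine serum, inspected microscopically for cytotoxicity, scored visually when plaques were counted in the HCMV plaque assay.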

A further assay deals with KB. Briefly: Antiproliferative activity against KB cell. Type of assay: functional, cell-based. To be noted: Homo sapiens. In short, it runs like this:
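KB cells seeded at 3000-5000/well, compound added after overnight culture at 37 °C in quadruplicate at six to eight concentrations; 48 h incubation (about two population doublings) in CO2 incubator; ethanol fixation, 0.1% crystal violet stain, eluted dye read at 570 nm. IC50 from linear regression of percent inhibition against log concentration.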

Turning to `CSc1nc2sncc2n1[C@@H]1O[C@H](CO)[C@@H](O)[C@@H]1O`, the IC50 with L1210 worked out at 11 µM; in the assay on Human betaherpesvirus 5, 32 µM; in the assay on Human alphaherpesvirus 1, 25 µM; in the assay on HFF, 21 µM; in the assay on KB it was 15 µM.
For `Cc1nsc2c1nc(SCc1ccccc1)n2[C@@H]1O[C@H](CO)[C@@H](O)[C@H]1O`, in that order: above 100 µM, above 100 µM, above 100 µM, above 100 µM and above 100 µM.
For `Cc1nsc2[nH]c(SCc3ccccc3)nc12`, the IC50 is 7 µM in the assay on L1210; 21 µM with Human betaherpesvirus 5; 45 µM with Human alphaherpesvirus 1; 10 µM in the assay on HFF; 9 µM in the assay on KB.
For `CSc1nc2sncc2n1[C@@H]1O[C@H](CO)[C@@H](O)[C@H]1O`, in that order: 8.6 µM, 32 µM, 20 µM, 21 µM and 15 µM.
Consider `CSc1nc2cnsc2n1[C@@H]1O[C@H](CO)[C@@H](O)[C@@H]1O`, for which the IC50 with L1210 is above 100 µM; with Human betaherpesvirus 5 it was above 100 µM; in the assay on Human alphaherpesvirus 1 it was 100 µM; in the assay with HFF, above 100 µM; in the assay on KB, above 100 µM.
With `Cc1nsc2c1nc(SCc1ccccc1)n2[C@H]1C[C@H](O)[C@@H](CO)O1`, the IC50 in the assay on L1210, in the assay on Human betaherpesvirus 5, in the assay on Human alphaherpesvirus 1, with HFF and in the assay with KB was above 100 µM throughout.
Regarding `Cc1nsc2c1ncn2[C@H]1C[C@H](O)[C@@H](CO)O1`, the IC50 with L1210, in the assay on Human betaherpesvirus 5, with Human alphaherpesvirus 1, in the assay on HFF and with KB was above 100 µM throughout.
For the compound `Cc1nsc2c1ncn2[C@@H]1O[C@H](CO)[C@@H](O)[C@@H]1O`, the concentration for half-maximal inhibition (IC50) in the assay on L1210, in the assay with Human betaherpesvirus 5, with Human alphaherpesvirus 1, in the assay with HFF and with KB was above 100 µM in each case.
In the case of `CSc1nc2cnsc2[nH]1`, the IC50 was found to be 7 µM in the assay with L1210; 32 µM in the assay on Human betaherpesvirus 5; 45 µM in the assay on Human alphaherpesvirus 1; 32 µM in the assay with HFF; 15 µM with KB.
Regarding `CSc1nc2c(C)nsc2n1[C@@H]1O[C@H](CO)[C@@H](O)[C@H]1O`, the IC50 in the assay on L1210, in the assay on Human betaherpesvirus 5, in the assay on Human alphaherpesvirus 1, with HFF and with KB was above 100 µM each time.
As for `OC[C@H]1OC(n2c(SCc3ccccc3)nc3sncc32)[C@@H](O)[C@@H]1O` (stereo not given in full), the IC50 in the assay on L1210 was 1.5 µM; with Human betaherpesvirus 5 it was 3.2 µM; with Human alphaherpesvirus 1 it was above 100 µM; with HFF it was 2.1 µM; in the assay on KB, 3 µM.
For `Cc1nsc2ncn([C@H]3C[C@H](O)[C@@H](CO)O3)c12`, in that order: 78 µM, above 100 µM, above 100 µM, above 100 µM and above 100 µM.
For `CSc1nc2sncc2n1[C@H]1C[C@H](O)[C@@H](CO)O1`, in that order: 20 µM, 22 µM, 10 µM, 15 µM and 6 µM.
With `CSc1nc2c(C)nsc2[nH]1`, the IC50 came to 13 µM in the assay on L1210; 18 µM in the assay with Human betaherpesvirus 5; 60 µM in the assay on Human alphaherpesvirus 1; 26 µM in the assay on HFF; 60 µM in the assay on KB.
With `CSc1nc2c(C)nsc2n1[C@H]1C[C@H](O)[C@@H](CO)O1`, the concentration for half-maximal inhibition (IC50) with L1210, in the assay on Human betaherpesvirus 5, with Human alphaherpesvirus 1, with HFF and with KB was above 100 µM each time.
Regarding `OC[C@H]1O[C@@H](n2c(SCc3ccccc3)nc3cnsc32)C[C@@H]1O`, the half-maximal inhibitory concentration (IC50) with L1210 was 8 µM; with Human betaherpesvirus 5, above 100 µM; in the assay with Human alphaherpesvirus 1, above 100 µM; in the assay with HFF, above 100 µM; in the assay on KB it was above 100 µM.
For `CSc1nc2snc(C)c2n1[C@H]1C[C@H](O)[C@@H](CO)O1`, the IC50 in the assay with L1210 worked out at 33 µM; in the assay on Human betaherpesvirus 5 it was 32 µM; in the assay with Human alphaherpesvirus 1, 60 µM; with HFF, 32 µM; with KB, 30 µM.
`Cc1nsc2ncn(C3O[C@H](CO)[C@@H](O)[C@H]3O)c12` (stereo not given in full): the IC50 was 100 µM with L1210; 32 µM in the assay on Human betaherpesvirus 5; 70 µM in the assay on Human alphaherpesvirus 1; 32 µM in the assay with HFF; above 100 µM with KB.
As for `OC[C@H]1O[C@@H](n2c(SCc3ccccc3)nc3sncc32)C[C@@H]1O`, the 50% inhibitory concentration (IC50) in the assay on L1210 turned out to be 2.2 µM; in the assay with Human betaherpesvirus 5, 3.2 µM; in the assay on Human alphaherpesvirus 1, 15 µM; with HFF it was 2.1 µM; in the assay with KB, 3 µM.
For `CSc1nc2cnsc2n1[C@@H]1O[C@H](CO)[C@@H](O)[C@H]1O`, in that order: above 100 µM, above 100 µM, above 100 µM, above 100 µM and above 100 µM.
The matching figures for `CSc1nc2cnsc2n1[C@H]1C[C@H](O)[C@@H](CO)O1`: above 100 µM, above 100 µM, above 100 µM, above 100 µM and above 100 µM.
The matching figures for `Cc1nsc2c1ncn2[C@@H]1O[C@H](CO)[C@@H](O)[C@H]1O`: 10 µM, above 100 µM, above 100 µM, 150 µM and 90 µM.
With `Cc1nsc2c1nc(SCc1ccccc1)n2[C@@H]1O[C@H](CO)[C@@H](O)[C@@H]1O`, the IC50 in the assay with L1210, in the assay on Human betaherpesvirus 5, with Human alphaherpesvirus 1, with HFF and in the assay on KB was above 100 µM each time.
With `c1ccc(CSc2nc3cnsc3[nH]2)cc1`, the IC50 stood at 0.3 µM in the assay with L1210; 21 µM in the assay on Human betaherpesvirus 5; 15 µM with Human alphaherpesvirus 1; 14 µM in the assay on HFF; 0.2 µM in the assay with KB.
For `OC[C@H]1OC(n2c(SCc3ccccc3)nc3cnsc32)[C@@H](O)[C@@H]1O` (stereo not given in full), in that order: above 100 µM, above 100 µM, above 100 µM, above 100 µM and above 100 µM.
For `Cc1nsc2[nH]cnc12`, in that order: 17 µM, 32 µM, 45 µM, 32 µM and 20 µM.
Turning to `CSc1nc2c(C)nsc2n1[C@@H]1O[C@H](CO)[C@@H](O)[C@@H]1O`, the IC50 in the assay with L1210, in the assay on Human betaherpesvirus 5, in the assay on Human alphaherpesvirus 1, in the assay with HFF and with KB was above 100 µM each time.
